From ChEMBL document CHEMBL4316617, “Inhibition of the FAD containing ER oxidoreductin 1 (Ero1) protein by EN-460 as a strategy for treatment of multiple myeloma” (Bioorg Med Chem, 2019)
The source made the active and inactive calls. The calls are words filed in the database; no cut-off is given here.

Experiments:
U-266 [1] = experiment: Cytotoxicity against human U266 cells assessed as reduction in cell viability measured after 72 hrs by MTT assay; assay type: functional, cell-based; settings: U-266, 72 h
Summary of the method: (§1)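 MM cell lines exposed to compound for 72 h. MTT (50 μl of 2 mg/ml) added for 4 h, formazan dissolved in DMSO, absorbance read at 570 nm. IC50 calculated; mean ± SD of 3 independent experiments.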

MM1.S = experiment: Cytotoxicity against human MM1S cells assessed as reduction in cell viability measured after 72 hrs by MTT assay; assay type: functional, cell-based; summary of the method: as §1
[2] = tested on: T1, ERO1-like protein alpha (Homo sapiens), Q96HE7 [C104A,C131A,C166A]; experiment: (§2) Inhibition of recombinant human Ero1Lalpha C104A/C131A/C166A triple mutant (22 to 468 residues) expressed in Escherichia coli BL21(DE3)-RIL measured after 30 mins by Amplex red dye based fluorescence assay
T1 sequence (whole entry): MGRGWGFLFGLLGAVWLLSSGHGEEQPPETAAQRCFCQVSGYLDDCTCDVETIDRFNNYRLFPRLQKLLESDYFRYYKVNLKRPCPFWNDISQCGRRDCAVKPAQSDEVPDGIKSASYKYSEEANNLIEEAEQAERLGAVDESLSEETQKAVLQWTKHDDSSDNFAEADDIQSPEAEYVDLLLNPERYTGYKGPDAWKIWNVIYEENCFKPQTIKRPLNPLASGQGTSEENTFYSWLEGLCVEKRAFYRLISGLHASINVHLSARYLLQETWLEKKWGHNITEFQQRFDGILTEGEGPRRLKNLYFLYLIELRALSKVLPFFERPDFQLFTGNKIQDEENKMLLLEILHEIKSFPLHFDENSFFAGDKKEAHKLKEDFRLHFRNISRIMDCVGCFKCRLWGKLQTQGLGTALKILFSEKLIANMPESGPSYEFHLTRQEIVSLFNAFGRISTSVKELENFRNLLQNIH

ERO1-like protein alpha [3] = target: T2, ERO1-like protein alpha (Homo sapiens, UniProt Q96HE7, C104A/C131A/C166A); experiment: as §2
[4] = target: Protein disulfide-isomerase (Homo sapiens) (UniProt P07237); experiment: (§3) Binding affinity to recombinant human His-tagged PDI (18 to 479 residues) expressed in Escherichia coli assessed as melting temperature at 20 uM by SYPRO orange protein gel staining based differential scanning fluorimetry (reference value: 58.86 +/- 0.12 degreeC)
[5] = tested on: T1, ERO1-like protein alpha (Homo sapiens), Q96HE7 [C104A,C131A,C166A]; experiment: as §3, with “Ero1Lalpha C104A/C131A/C166A triple mutant (22” for “His-tagged PDI (18”, “468” for “479”, “coli BL21(DE3)-RIL” for “coli”, “53.15” for “58.86”, “0.15” for “0.12”
[6] = Solubility of the compound at >200 uM; assay type: physicochemical
[7] = Solubility of the compound in pH 7.4 phosphate buffered saline; assay type: physicochemical; settings: buffer
[8] = tested on: T1, ERO1-like protein alpha (Homo sapiens), Q96HE7 [C104A,C131A,C166A]; experiment: Competitive inhibition of recombinant human Ero1Lalpha C104A/C131A/C166A triple mutant (22 to 468 residues) expressed in Escherichia coli BL21(DE3)-RIL using varying levels of human PDI as substrate by Lineweaver-burk plot analysis
[9] = target: Lysine-specific histone demethylase 1A (Homo sapiens, UniProt O60341); experiment: Inhibition of recombinant human LSD1 using ARTK(diMethyl)QTARKSTGGKAPRKQLAPRKQLA as substrate measured after 30 mins by ADHP/horseradish peroxidase coupled fluorescence assay
Summary of the method: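 LSD-1 activity measured with a commercial kit following the manufacturer's instructions. IC50 fitted, N = 2.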

[10] = target: T3, Amine oxidase [flavin-containing] B (Homo sapiens, UniProt P27338); experiment: Inhibition of MAOB (unknown origin) using kynuramine as substrate
T3 sequence (P27338 whole entry): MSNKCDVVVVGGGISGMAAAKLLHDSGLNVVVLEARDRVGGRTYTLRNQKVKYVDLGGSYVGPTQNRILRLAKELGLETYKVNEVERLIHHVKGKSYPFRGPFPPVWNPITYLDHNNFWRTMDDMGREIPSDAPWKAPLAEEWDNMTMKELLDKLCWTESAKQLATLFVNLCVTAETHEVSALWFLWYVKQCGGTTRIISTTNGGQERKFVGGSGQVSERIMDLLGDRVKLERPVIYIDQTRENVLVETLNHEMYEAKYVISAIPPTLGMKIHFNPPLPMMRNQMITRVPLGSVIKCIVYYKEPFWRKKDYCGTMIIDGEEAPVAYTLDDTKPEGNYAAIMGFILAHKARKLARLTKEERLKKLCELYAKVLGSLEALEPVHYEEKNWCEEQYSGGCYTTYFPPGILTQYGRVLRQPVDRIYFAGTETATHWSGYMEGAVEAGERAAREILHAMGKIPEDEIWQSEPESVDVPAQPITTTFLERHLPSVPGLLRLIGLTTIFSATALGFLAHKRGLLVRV
Summary of the method: (§4)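 Purchased MAO-A or MAO-B activity measured as kynuramine metabolism, with fluorescence read at Ex 310/Em 380 nm. IC50 fitted, N = 2.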

[11] = target: T4, Amine oxidase [flavin-containing] A (Homo sapiens, UniProt P21397); experiment: Inhibition of MAOA (unknown origin) using kynuramine as substrate; summary of the method: as §4
T4 sequence (P21397 whole entry): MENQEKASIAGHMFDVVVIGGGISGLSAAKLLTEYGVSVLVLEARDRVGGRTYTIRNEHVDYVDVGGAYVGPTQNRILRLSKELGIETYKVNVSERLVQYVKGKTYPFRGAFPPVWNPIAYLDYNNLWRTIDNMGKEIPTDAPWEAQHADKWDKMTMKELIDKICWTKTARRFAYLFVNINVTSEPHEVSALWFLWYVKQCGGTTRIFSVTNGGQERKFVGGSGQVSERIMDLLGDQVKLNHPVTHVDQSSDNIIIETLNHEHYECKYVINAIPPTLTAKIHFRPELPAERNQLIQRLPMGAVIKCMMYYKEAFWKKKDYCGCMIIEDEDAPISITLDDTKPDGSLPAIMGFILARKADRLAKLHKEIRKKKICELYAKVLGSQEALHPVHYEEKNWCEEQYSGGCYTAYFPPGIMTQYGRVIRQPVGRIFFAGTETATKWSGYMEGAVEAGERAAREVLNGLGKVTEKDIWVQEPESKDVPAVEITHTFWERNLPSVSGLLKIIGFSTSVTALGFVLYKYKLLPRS

PBMC = experiment: Cytotoxicity against PBMC (unknown origin) assessed as cell death; assay type: cell-based
U-266 [12] = experiment: Induction of endoplasmic reticulum stress in human U266 cells assessed as reduction in full length ATF6 measured after 2 to 8 hrs by Western blot analysis; assay type: functional, cell-based
Summary of the method: (§5)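 U266 cells treated with compound or DMSO for 2, 4 and 8 h. Lysates resolved on 8–10% SDS-PAGE and transferred to PVDF. Blocked in 5% milk/TBST, probed overnight at 4 °C for p-eIF2α, ATF4 and ATF6 (this antibody detects full-length ATF6 only), with β-actin as loading control. Chemiluminescent detection; n = 3.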

U-266 [13] = experiment: Induction of endoplasmic reticulum stress in human U266 cells assessed as increase in eIF2alpha phosphorylation measured after 2 to 8 hrs by Western blot analysis; assay type: functional, cell-based; summary of the method: as §5
U-266 [14] = experiment: Induction of apoptosis in human U266 cells at 12.5 to 50 uM measured after 18 hrs by Annexin V-FITC/propidium iodide staining based flow cytometry; assay type: functional, cell-based
Summary of the method: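 U266 cells treated with compound or DMSO vehicle for 18 h, washed in ice-cold PBS, then stained with Annexin V-FITC/PI in binding buffer for 15 min at 37 °C in the dark. At least 10,000 cells analysed by flow cytometry. Mean ± SD, n = 3 independent experiments.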

U-266 [15] = experiment: Induction of endoplasmic reticulum stress in human U266 cells assessed as increase in ATF4 level measured after 2 to 8 hrs by Western blot analysis; assay type: functional, cell-based; summary of the method: as §5
ERO1-like protein alpha [16] = target: T2, ERO1-like protein alpha; experiment: Inhibition of recombinant human Ero1Lalpha C104A/C131A/C166A triple mutant (22 to 468 residues) expressed in Escherichia coli BL21(DE3)-RIL using human PDI as substrate measured after 30 mins by Amplex red dye based fluorescence assay

Chain of Protein disulfide-isomerase (Homo sapiens) (P07237 18-508 limits assumed): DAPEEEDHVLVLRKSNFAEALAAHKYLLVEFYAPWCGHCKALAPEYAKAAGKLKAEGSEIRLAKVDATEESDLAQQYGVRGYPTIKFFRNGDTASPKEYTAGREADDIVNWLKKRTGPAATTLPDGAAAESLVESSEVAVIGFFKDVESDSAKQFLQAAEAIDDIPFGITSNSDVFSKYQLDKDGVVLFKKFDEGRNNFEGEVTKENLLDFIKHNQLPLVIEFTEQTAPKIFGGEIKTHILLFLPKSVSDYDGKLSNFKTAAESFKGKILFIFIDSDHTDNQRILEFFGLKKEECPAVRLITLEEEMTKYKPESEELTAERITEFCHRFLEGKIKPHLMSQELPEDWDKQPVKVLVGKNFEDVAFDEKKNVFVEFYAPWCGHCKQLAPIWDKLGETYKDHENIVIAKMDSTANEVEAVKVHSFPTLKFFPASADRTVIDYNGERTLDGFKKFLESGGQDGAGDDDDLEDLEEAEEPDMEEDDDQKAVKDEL

inhibition [2] | IC50 (ERO1-like protein alpha [3]) [µM] | Tm [4] [°C] | Tm [5] [°C] | solubility [6] | solubility [7] | inhibition [8] | IC50 [10] [µM] | IC50 [11] [µM] | IC50 (ERO1-like protein alpha [16]) [µM] | SMILES | IC50 (U-266 [1]) [µM] | IC50 (MM1.S) [µM] | IC50 [9] [µM] | Activity (PBMC) | Activity (U-266 [12]) | Activity (U-266 [13]) | Activity (U-266 [14]) | Activity (U-266 [15])
Dose-dependent effect | 12.2 | 57.7 | 59.8 | Insoluble | – | – | – | – | – | [N-]=[N+]=Nc1cccc(-c2ccc(/C=C3/C(=O)N(c4ccc(Cl)c(C(=O)O)c4)N=C3C(F)(F)F)o2)c1 | 14.7 | 18.8 | – | – | – | – | – | –
– | – | – | – | – | Insoluble | – | – | – | – | [N-]=[N+]=Nc1ccc(-c2ccc(/C=C3/C(=O)N(c4ccc(Cl)c(C(=O)O)c4)N=C3C(F)(F)F)o2)cc1 | 7.03 | 17.3 | – | – | – | – | – | –
Dose-dependent effect | 12.7 | 59.2 | 55.9 | Insoluble | – | Active | 30.6 | 7.91 | 22.1 | O=C(O)c1cc(N2N=C(C(F)(F)F)/C(=C/c3ccc(-c4ccccc4)o3)C2=O)ccc1Cl | 10.1 | 14.7 | 4.16 | Toxic | Active | Active | Active | Active
